{
  "source": "paper PMC9424334",
  "about": "(Biomolecules & Therapeutics, 2022)",
  "assay_type_in_all_cases": "cell-based, human",
  "key": {"[1]": {"tested_on": "acetylation of histone H3, H4 and tubulin in MM.1S cells", "experiment": "Immunoblotting of acetylated proteins", "conditions": "30-1000 nM, 6 h", "how_it_was_run": "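Histones were extracted afterwards, and acetylation of histone H3, H4 and tubulin was assessed by immunoblotting with chemiluminescence detection.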"}, "[2]": {"tested_on": "DACT family in MM.1S cells", "experiment": "Immunoblotting of DACT family expression", "conditions": "24 h", "how_it_was_run": "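Total lysates were prepared in RIPA buffer with protease/phosphatase inhibitors and immunoblotted for DACT1, DACT2 and DACT3, normalised to GAPDH with chemiluminescence detection. Data are mean ± SEM.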"}, "[3]": {"tested_on": "cyclin D1 and CDK4 in MM.1S and RPMI8226 cells", "experiment": "Immunoblotting for CDK4 and cyclin D1", "conditions": "MM.1S cells, higher concentration ranges, 24 h", "how_it_was_run": "(§1)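 Total lysates were made in RIPA buffer with protease/phosphatase inhibitors, quantified by BCA and immunoblotted, with chemiluminescence detection and GAPDH normalisation. Data are mean ± SEM; one-way ANOVA vs control.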"}, "[4]": {"tested_on": "cleaved caspase-3 in MM.1S and RPMI8226 cells", "experiment": "Immunoblotting for cleaved caspase-3", "conditions": "1000 nM", "how_it_was_run": "as §1"}},
  "data": [
    {"smiles": "O=C(CCCCCCC(=O)Nc1ccccc1)NO", "note": "[SAHA, Suberoylanilide hydroxamic acid]", "values": [
      {"measurement": "acetylation intensity of histone H3 and H4", "setting": "[1]", "value": "increased"},
      {"measurement": "acetylation of tubulin", "setting": "[1]", "value": "increased"},
      {"measurement": "protein expression of DACT3", "setting": "[2]; 3000 nM", "value": "significantly enhanced"},
      {"measurement": "protein expression of DACT1 and DACT2", "setting": "[2]", "value": "not altered"},
      {"measurement": "expression level of CDK4 and Cyclin D1", "setting": "[3]", "value": "reduced"},
      {"measurement": "cleaved caspase-3", "setting": "[4]", "value": "only marginally increased"}
    ]}
  ]
}
